Assay results from PMC7017412 (ACS Omega, 2020).
Changes are numbered by the printed parent chain.

Experiments:
WT hTMPK [1] = biological target: T1, WT hTMPK (Homo sapiens, UniProt P23919); conditions: cited from earlier work
T1 sequence (P23919 1-212): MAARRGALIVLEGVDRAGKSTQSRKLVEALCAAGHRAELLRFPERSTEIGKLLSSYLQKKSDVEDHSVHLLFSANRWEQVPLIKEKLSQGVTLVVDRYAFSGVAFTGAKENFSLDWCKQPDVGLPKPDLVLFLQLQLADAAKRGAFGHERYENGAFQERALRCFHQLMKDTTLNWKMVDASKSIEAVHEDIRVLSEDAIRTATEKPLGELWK

TMPK from yeast (ScTMPK) = conditions: cited from earlier work
F105Y hTMPK [2] = biological target: T2, F105Y hTMPK (Homo sapiens, UniProt P23919, F105Y); conditions: cited from earlier work
T2 sequence (P23919 1-212 F105Y): T1 sequence (P23919 1-212) with F105Y

WT hTMPK [3] = biological target: T1, WT hTMPK; format: binding; conditions: WT–AZTMP, 2 mM ADP, Ile184δ1 CPMG RD
Procedure, shortened: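 Ile184δ1 CHD2 methyl 1H CPMG dispersion was run at 34 °C on a WT–AZTMP sample with 2 mM ADP, in pH 6.9 MES/MgCl2 D2O buffer. Trelax was 40 ms with ncyc 1–78. pa and kex were fitted by grid search to the full exchange equation, and koff was derived from them. Errors are ±2 standard error from 100 bootstrap resampled datasets.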

F105Y hTMPK [4] = biological target: T2, F105Y hTMPK; test: ADP binding constants by two-dimensional NMR lineshape fitting of ADP titration; conditions: for Kd / koff: 34 °C, pH 6.9
Procedure, shortened: (§1)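 ILV methyl-labelled (13CH3/13CHD2) His-tagged hTMPK was expressed in E. coli and purified by cobalt affinity and cation exchange. Samples were in D2O with 20 mM MES, 150 mM NaCl, 10 mM MgCl2, 1 mM DTT, pH 6.9, plus 2 mM TMP or AZTMP. Protein was WT 0.8 mM and F105Y 0.4 mM. ADP was titrated at 0–2.4 ligand:protein across a 1H–13C HMQC series at 34 °C. KD and koff came from 2D lineshape fitting of five shifting methyl peaks (2-state model) with bootstrap errors.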

WT hTMPK [5] = biological target: T1, WT hTMPK; test: as above; conditions: for Kd / koff: 34 °C, pH 6.9
Procedure, shortened: as §1

| Compound | Km (WT hTMPK [1]) | kCAT (WT hTMPK [1]; substrate phosphorylation) | kCAT (TMPK from yeast (ScTMPK)) | kCAT (F105Y hTMPK [2]; F105Y hTMPK, substrate phosphorylation) | Km (F105Y hTMPK [2]; F105Y hTMPK) | reduction of activity toward TMP by Phe105Tyr mutation (F105Y hTMPK [2]; F105Y vs WT hTMPK) | koff estimated from kex and pa (WT hTMPK [3]) | Kd (F105Y hTMPK [4]; ADP binding to F105Y hTMPK with 2 mM AZTMP bound) | Kd (F105Y hTMPK [4]; ADP binding to F105Y hTMPK with 2 mM TMP bound) | koff (F105Y hTMPK [4]; ADP off-rate from F105Y hTMPK with 2 mM AZTMP bound) | koff (F105Y hTMPK [4]; ADP off-rate from F105Y hTMPK with 2 mM TMP bound) | reduced ADP off-rate (koff) with AZTMP bound relative to TMP bound (F105Y hTMPK [4]; F105Y hTMPK) | Kd (WT hTMPK [5]; ADP binding to WT hTMPK with 2 mM AZTMP bound) | Kd (WT hTMPK [5]; ADP binding to WT hTMPK with 2 mM TMP bound) | koff (WT hTMPK [5]; ADP off-rate from WT hTMPK with 2 mM AZTMP bound) | koff (WT hTMPK [5]; ADP off-rate from WT hTMPK with 2 mM TMP bound) | faster ADP off-rate (koff) with AZTMP bound than with TMP bound (WT hTMPK [5]; WT hTMPK) |
| --- | --- | --- | --- | --- | --- | --- | --- | --- | --- | --- | --- | --- | --- | --- | --- | --- | --- |
| Cc1cn([C@H]2C[C@H](O)[C@@H](COP(=O)(O)O)O2)c(=O)[nH]c1=O [TMP, thymidine monophosphate] | 6.3 µM | 0.73 s^–1 | 35 s^–1 | 0.17 s^–1 | 4.2 µM | 4 fold |  |  |  |  |  |  |  |  |  |  |  |
| Nc1ncnc2c1ncn2[C@@H]1O[C@H](COP(=O)(O)OP(=O)(O)O)[C@@H](O)[C@H]1O [ADP] |  |  |  |  |  |  | 31 ± 5.1 s^–1 | 4.4 ± 1.7 µM | 4.2 ± 1.3 µM | 0.20 ± 0.9 s^–1 | 2.7 ± 0.8 s^–1 | 15 fold | 15 ± 1 µM | 15 ± 2.1 µM | 24 ± 0.8 s^–1 | 12 ± 0.7 s^–1 | 2 fold |
